Reference: ChEMBL document CHEMBL1153560, “In vitro activities of doripenem and six comparator drugs against 423 aerobic and anaerobic bacterial isolates from infected diabetic foot wounds” (2008)
Values after ≈ are worked out from the molar mass of the structure shown.

Key:
Type in all cases: functional
[1] = tested on: Escherichia coli; experiment: Antibacterial activity against Escherichia coli isolated from patient with diabetic foot infection assessed as percent resistant isolates after 18 to 24 hrs by broth microdilution method
How it was run: (§1)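 Aerobes subcultured on Trypticase soy blood agar, then broth microdilution in cation-adjusted Mueller-Hinton broth. Trays prepared in-house with twofold dilutions and stored at −70°C. Overnight colonies suspended to about 5 × 10^5 CFU/ml final. Read after 18 to 24 h at 37°C. QC strains included S. aureus ATCC 29213 and E. coli ATCC 25922.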

[2] = tested on: Proteus mirabilis; experiment: Antibacterial activity against Proteus mirabilis isolated from patient with diabetic foot infection assessed as percent resistant isolates after 18 to 24 hrs by broth microdilution method; how it was run: as §1
[3] = tested on: Pseudomonas aeruginosa; experiment: Antibacterial activity against Pseudomonas aeruginosa isolated from patient with diabetic foot infection assessed as percent resistant isolates after 18 to 24 hrs by broth microdilution method; how it was run: as §1
[4] = tested on: Streptococcus dysgalactiae subsp. equisimilis; experiment: Antibacterial activity against Streptococcus dysgalactiae subsp. equisimilis isolated from patient with diabetic foot infection after 18 to 24 hrs by broth microdilution method
How it was run: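 Streptococcal isolates were subcultured on Trypticase soy blood agar. Broth microdilution used cation-adjusted Mueller-Hinton broth with lysed horse blood, in in-house trays of serial twofold drug dilutions stored at −70°C. Overnight colonies were suspended to a final inoculum of approximately 5 × 10^5 CFU/ml. MIC was read after 18 to 24 h incubation at 37°C.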

[5] = tested on: Staphylococcus aureus; experiment: Antibacterial activity against methicillin-resistant Staphylococcus aureus isolated from patient with diabetic foot infection assessed as percent resistant isolates after 18 to 24 hrs by broth microdilution method
How it was run: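 Isolates grown on Trypticase soy blood agar, then tested by broth microdilution in unsupplemented cation-adjusted Mueller-Hinton broth. In-house trays held serial twofold drug dilutions and were stored at −70°C. Overnight colonies were suspended to a final inoculum near 5 × 10^5 CFU/ml, and trays read after 18–24 h at 37°C. QC strains: S. aureus ATCC 29213, E. coli ATCC 25922.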

[6] = tested on: Staphylococcus epidermidis; experiment: Antibacterial activity against Staphylococcus epidermidis isolated from patient with diabetic foot infection assessed as percent resistant isolates after 18 to 24 hrs by broth microdilution method; how it was run: as §1
[7] = tested on: Staphylococcus lugdunensis; experiment: Antibacterial activity against Staphylococcus lugdunensis isolated from patient with diabetic foot infection assessed as percent resistant isolates after 18 to 24 hrs by broth microdilution method; how it was run: as §1
[8] = tested on: Streptococcus pyogenes; experiment: Antibacterial activity against Streptococcus pyogenes isolated from patient with diabetic foot infection assessed as percent resistant isolates after 18 to 24 hrs by broth microdilution method
How it was run: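 Isolates subcultured on Trypticase soy blood agar. MICs by broth microdilution in cation-adjusted Mueller-Hinton broth with lysed horse blood, in in-house trays of serial twofold drug dilutions stored at −70°C. Colonies from overnight growth were suspended to a final inoculum of about 5 × 10^5 CFU/ml. Read after 18–24 h at 37°C.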

[9] = tested on: Escherichia coli; experiment: Antibacterial activity against Escherichia coli isolated from patient with diabetic foot infection after 18 to 24 hrs by broth microdilution method
How it was run: (§2)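 Isolates were subcultured on Trypticase soy blood agar and tested by broth microdilution in cation-adjusted Mueller-Hinton broth. In-house trays of twofold drug dilutions were stored at −70°C. Overnight colonies gave a final inoculum of about 5 × 10^5 CFU/ml. Plates were read after 18 to 24 h at 37°C.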

[10] = tested on: Klebsiella aerogenes; experiment: Antibacterial activity against Enterobacter aerogenes isolated from patient with diabetic foot infection after 18 to 24 hrs by broth microdilution method; how it was run: as §2
[11] = tested on: Klebsiella pneumoniae; experiment: Antibacterial activity against Klebsiella pneumoniae isolated from patient with diabetic foot infection after 18 to 24 hrs by broth microdilution method; how it was run: as §2
[12] = tested on: Proteus vulgaris; experiment: Antibacterial activity against Proteus vulgaris isolated from patient with diabetic foot infection after 18 to 24 hrs by broth microdilution method; how it was run: as §2
[13] = tested on: Pseudomonas aeruginosa; experiment: Antibacterial activity against Pseudomonas aeruginosa isolated from patient with diabetic foot infection after 18 to 24 hrs by broth microdilution method; how it was run: as §2
[14] = tested on: Corynebacterium aurimucosum; experiment: Antibacterial activity against Corynebacterium aurimucosum isolated from patient with diabetic foot infection after 48 hrs by broth microdilution method
How it was run: (§3)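 Isolates were subcultured on Trypticase soy blood agar. Broth microdilution used cation-adjusted Mueller-Hinton broth with lysed horse blood, in-house trays of twofold drug dilutions stored at −70°C. Colonies from overnight growth gave a final inoculum of about 5 × 10^5 CFU/ml. Trays were read after 18 to 24 h at 37°C, up to 48 h for some strains.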

[15] = tested on: Corynebacterium jeikeium; experiment: Antibacterial activity against Corynebacterium jeikeium isolated from patient with diabetic foot infection after 48 hrs by broth microdilution method; how it was run: as §3
[16] = tested on: Corynebacterium minutissimum; experiment: Antibacterial activity against Corynebacterium minutissimum isolated from patient with diabetic foot infection after 48 hrs by broth microdilution method; how it was run: as §3
[17] = tested on: Corynebacterium striatum; experiment: Antibacterial activity against Corynebacterium striatum isolated from patient with diabetic foot infection after 48 hrs by broth microdilution method; how it was run: as §3
[18] = tested on: Corynebacterium accolens; experiment: Antibacterial activity against Corynebacterium accolens isolated from patient with diabetic foot infection after 48 hrs by broth microdilution method; how it was run: as §3
[19] = tested on: Corynebacterium simulans; experiment: Antibacterial activity against Corynebacterium simulans isolated from patient with diabetic foot infection after 48 hrs by broth microdilution method; how it was run: as §3
[20] = tested on: Corynebacterium xerosis; experiment: Antibacterial activity against Corynebacterium xerosis isolated from patient with diabetic foot infection after 48 hrs by broth microdilution method; how it was run: as §3

| Compound | Activity [1] | Activity [2] | MIC50 [4] | MIC90 [4] | Activity [5] | Activity [6] | Activity [7] | Activity [8] | MIC50 [9] | MIC90 [9] | MIC50 [10] | MIC90 [10] | MIC50 [11] | MIC90 [11] | MIC50 [12] | MIC90 [12] | MIC50 [13] | MIC90 [13] | MIC50 [14] | MIC90 [14] | also measured |
| --- | --- | --- | --- | --- | --- | --- | --- | --- | --- | --- | --- | --- | --- | --- | --- | --- | --- | --- | --- | --- | --- |
| C[C@@H](O)[C@H]1C(=O)N2C(C(=O)O)=C(S[C@@H]3CN[C@H](CNS(N)(=O)=O)C3)[C@H](C)[C@H]12 [DORIPENEM] | 0% | 0% | ≤ 0.015 µg/mL | ≤ 0.015 µg/mL | 100% | 67% | 0% | 0% | 0.03 µg/mL (≈ 0.0713 µM) | 0.03 µg/mL (≈ 0.0713 µM) | 0.06 µg/mL (≈ 0.143 µM) | 0.25 µg/mL (≈ 0.595 µM) | 0.06 µg/mL (≈ 0.143 µM) | 0.125 µg/mL (≈ 0.297 µM) | 0.125 µg/mL (≈ 0.297 µM) | 0.25 µg/mL (≈ 0.595 µM) | 0.25 µg/mL (≈ 0.595 µM) | 2 µg/mL (≈ 4.76 µM) | 1 µg/mL (≈ 2.38 µM) | 8 µg/mL (≈ 19 µM) | Activity [3]: 7%; MIC50 [15]: 1 µg/mL (≈ 2.38 µM); MIC90 [15]: 8 µg/mL (≈ 19 µM); MIC50 [16]: 1 µg/mL (≈ 2.38 µM); MIC90 [16]: 8 µg/mL (≈ 19 µM); MIC50 [17]: 0.125 µg/mL (≈ 0.297 µM); MIC90 [17]: 0.25 µg/mL (≈ 0.595 µM); MIC50 [18]: 0.125 µg/mL (≈ 0.297 µM); MIC90 [18]: 0.25 µg/mL (≈ 0.595 µM); MIC50 [19]: 0.125 µg/mL (≈ 0.297 µM); MIC90 [19]: 0.25 µg/mL (≈ 0.595 µM); MIC50 [20]: 0.125 µg/mL (≈ 0.297 µM); MIC90 [20]: 0.25 µg/mL (≈ 0.595 µM) |
| C[C@@H](O)[C@H]1C(=O)N2C(C(=O)O)=C(S[C@@H]3CN[C@H](C(=O)Nc4cccc(C(=O)O)c4)C3)[C@H](C)[C@H]12 [ERTAPENEM] | 0% | 0% | ≤ 0.015 µg/mL | ≤ 0.015 µg/mL | 100% | 67% | 0% | 0% | ≤ 0.015 µg/mL | 0.06 µg/mL (≈ 0.126 µM) | 0.06 µg/mL (≈ 0.126 µM) | 0.5 µg/mL (≈ 1.05 µM) | ≤ 0.015 µg/mL | ≤ 0.015 µg/mL | ≤ 0.015 µg/mL | 0.25 µg/mL (≈ 0.526 µM) | 8 µg/mL (≈ 16.8 µM) | 32 µg/mL (≈ 67.3 µM) | 1 µg/mL (≈ 2.1 µM) | 32 µg/mL (≈ 67.3 µM) | MIC50 [15]: 1 µg/mL (≈ 2.1 µM); MIC90 [15]: 32 µg/mL (≈ 67.3 µM); MIC50 [16]: 1 µg/mL (≈ 2.1 µM); MIC90 [16]: 32 µg/mL (≈ 67.3 µM); MIC50 [17]: 0.5 µg/mL (≈ 1.05 µM); MIC90 [17]: 1 µg/mL (≈ 2.1 µM); MIC50 [18]: 0.5 µg/mL (≈ 1.05 µM); MIC90 [18]: 1 µg/mL (≈ 2.1 µM); MIC50 [19]: 0.5 µg/mL (≈ 1.05 µM); MIC90 [19]: 1 µg/mL (≈ 2.1 µM); MIC50 [20]: 0.5 µg/mL (≈ 1.05 µM); MIC90 [20]: 1 µg/mL (≈ 2.1 µM) |
